# Compound activity deposited in PubChem by Sanford-Burnham Center for Chemical Genomics.
# Most compounds without a hit are left out; they make up all but 1.8% or so of the library.
# SKN-1 inh: blocks SKN-1 activity in C. elegans. AID 624304. hit rate 0.49% among 360,000. inhibition, % at 21.8 µM. C. elegans VP596 Pgst-4::GFP/RFP ratio, acrylamide-induced, 24 h;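 active means interference check ratio from 0.5 to 1.5 plus GFP to RFP signal ratio inhibition reaching or exceeding a fixed threshold, cut at about 30% in these data, passing the limit was not always enough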
# MLLE-PAM2 inh: inhibitors of microRNA-mediated deadenylation, human PABP1 MLLE binding | AID 588489 | hit rate 0.36% among 360,000 | P11940 | inhibition, % at 20 µM | GST-MLLE / FITC-PAM2 fluorescence polarization; in the data active means inhibition above about 35%, passing the limit was not always enough
# PABP FP inh: PABP-poly(A) binding inhibition | calls only at 35 µM | AID 2014 | hit rate 1% among 290,000 | P11940 | PABP-poly(A) RNA binding, fluorescence polarization;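 further: calls also rest on retests at 20 µM and on dose response follow-up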
# eIF4H inh: inhibitors of RNA binding by human eIF4H; inhibition, % at 35 µM; hit rate 0.94% among 290,000; eIF4H fluorescence polarization binding assay; Q15056; AID 2012;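 further: calls also rest on retests at 20 µM and on dose response follow-up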
# MT1-MMP act inh: inhibitors of human MT1-MMP activation; HT1080 RFP-PRO-GFP cells, GFP/RFP ratio fluorescence, overnight; percent of plate control window, DMSO zero; GFP/RFP ratio change, % at 20 µM; hit rate 0.061% among 360,000; AID 651647;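 active means GFP/RFP ratio change of at least 30% with cell ATP level not reduced by more than half and red fluorescence within 50% of control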
#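 Test system: HT1080 cells expressing an RFP-PRO-GFP fluorescent reporter construct / Compound dosing: single-point 20 µM compound, 1% DMSO / Schedule: cells overnight before dosing, compound overnight, 37 °C, 5% CO2 / Evaluation: GFP/RFP fluorescence ratio / Control set: DMSO and RFP-L50D-GFP cell wells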
# Hits are given with their value; – = inactive; ? = inconclusive; · = not tested or not shown; + = active, no number. Unless noted, how the calls were made is not given here.
SMILES,SKN-1 inh,MLLE-PAM2 inh,PABP FP inh,eIF4H inh,MT1-MMP act inh
CO/N=C(\C(=O)N[C@@H]1C(=O)N2C(C(=O)O)=C(COC(N)=O)CS[C@H]12)c1ccco1,–,–,+,5.6,–
C=C(C)CCOC(=O)C(CC(=O)O)NCc1ccco1 (stereo unspecified),–,–,+,?,–
CC1CC(C)CN(S(=O)(=O)c2ccc(C(C)(C)C)cc2)C1 (stereo unspecified),–,–,+,–,–
O=C(c1ccc(OC2CCN(CCc3ccccc3)CC2)cc1)N1CCC[C@H]1CO,–,–,–,–,–
O=c1[nH]c2ccc(NC(=S)Nc3ccccc3Cl)cc2[nH]1,–,37.9,–,–,–
COc1nnc(-c2ccccc2)s1,–,38.8,–,–,–
O=[N+]([O-])c1ccccc1N=Nc1ccc(O)cc1O,–,–,·,·,–
COc1ccc(Nc2nc3ccccc3nc2C)cc1,–,–,+,61.0,–
COc1ccccc1N1C(=O)c2ccccc2NC1c1ccncc1 (stereo unspecified),–,–,–,–,–
COc1ccc(C(=O)NN/C(=N/S(=O)(=O)c2ccc(C)cc2)c2ccccc2)cc1,37,–,–,–,–
N#CC1=C(N)NC(=S)C(C(N)=O)C1c1ccc(Cl)cc1Cl (stereo unspecified),–,–,–,–,–
O=C(N/N=C\c1ccncc1)c1ccc(Br)s1,41.2,–,–,–,–
CCOc1cc(/C=C2/SC(=S)N(Cc3ccccc3)C2=O)ccc1O,–,–,–,–,–
CN(Cc1ccccc1)c1oc(-c2ccco2)nc1C#N,–,–,–,–,–
COc1ccccc1N1C(=N)S/C(=C\c2ccc(-c3ccccc3C(=O)O)o2)C1=O,–,–,–,59,–
O=C(/C=C\c1ccco1)Nc1nc(-c2ccc3ccccc3c2)cs1,39,–,–,–,–
O=C(Cc1cccs1)N/N=C/C=C\c1ccco1,–,–,+,102.6,–
O=C(NCC(=O)N(c1cccc(F)c1)C(C(=O)NC1CCCC1)c1ccncc1)c1cccs1 (stereo unspecified),–,–,–,–,–
N#C/C(=C\c1ccc(-c2ccccc2[N+](=O)[O-])o1)C(=O)N1CCOCC1,–,–,–,61,–
O=C(NC(=S)Nc1cccc(O)c1)c1cncc(Br)c1,–,42,·,·,–
COc1ccccc1CN1CC(C(=O)NCc2c(F)ccc(C)c2F)CCC1=O (stereo unspecified),–,–,·,·,–
C[C@H]1CN([C@@H](C)CO)C(=O)c2cccc(NS(=O)(=O)c3ccc(Cl)cc3)c2O[C@@H]1CN(C)CC1CCCCC1,–,–,·,·,–
O=C(OCCOc1ccccc1)c1cc(S(=O)(=O)N2CCOCC2)c(Cl)cc1Cl,–,–,·,·,–
O=c1c(/C=N/Nc2ccccc2)c(Sc2nnnn2-c2ccccc2)nc2ccccn12,36,–,?,?,–
CS(=O)(=O)NN1C(=O)c2ccccc2NC1c1cccc(O)c1 (stereo unspecified),–,–,–,–,–
SMILES,SKN-1 inh,MLLE-PAM2 inh,PABP FP inh,eIF4H inh,MT1-MMP act inh
O=C1CC(c2ccc(O)cc2)Oc2cc(O)cc(O)c21 (stereo unspecified),–,–,–,–,–
COc1ccc(NC(=O)CN(C)C(=O)c2ccc(C)c(S(=O)(=O)N3CCCCC3)c2)cc1,–,–,·,·,–
Cc1c(Cl)c([N+](=O)[O-])nn1CCCC(=O)O,–,–,–,+,–
C=CC(=O)N1CCCC(Nc2nc(Nc3ccc(N(C)C(=O)CC)cc3C)nc3nc[nH]c23)C1 (stereo unspecified),–,–,·,·,–
CCNc1nc2[nH]c(=O)c3c(c2s1)OC(N)=C(C#N)C3c1ccc(C)cc1 (stereo unspecified),–,–,+,?,–
Brc1ccc(CN2CCCCCC2)cc1,–,–,·,·,–
O=C(O)c1ccc(COc2ccc(/C=N/NC(=O)c3cccs3)cc2)cc1,–,–,+,–,–
CCCC1NC(=O)c2cccnc2-n2c1nc1ccc(Cl)cc1c2=O (stereo unspecified),–,–,·,·,–
CC1(C(=O)Nc2ccc3c(c2)OCO3)CCN1C(=O)CCC1CCCC1 (stereo unspecified),–,–,·,·,–
O=c1oc2c3c4c(cc2s1)CCCN4CCC3,–,74,+,122,–
COc1c(S(=O)(=O)NCCCN2CCOCC2)ccc(Cl)c1Cl,–,45,–,–,–
CC1C2(C)OC(=N)C(C#N)(C(C)O2)C1(C#N)C#N (stereo unspecified),–,64,–,–,–
Cc1ccc(S(=O)(=O)NCCNc2ccc(Br)c(C)c2)cc1,–,–,·,·,–
CN(CC(=O)Nc1nc2ccccc2s1)S(=O)(=O)c1ccc(Cl)cc1,36.1,–,–,–,–
CCOC(=O)c1cc(-c2ccc(/C=C3/C(=O)NC(=O)C(C#N)=C3C)o2)ccc1Cl,–,–,+,?,–
CCN(CC)c1ccc(/C=N/Nc2nc(C)cc(C)n2)cc1,–,–,–,–,–
Cc1cccc(OCC(=O)N/N=C/C=C/c2ccco2)c1,–,–,–,81.3,–
CCOc1ccc(C(=O)NC(=S)N(Cc2ccccc2)Cc2ccccc2)cc1,–,–,–,–,–
COc1ccc(N2C(=O)/C(=C/c3ccc([N+](=O)[O-])cc3)C=C2c2ccccc2)cc1,39.6,–,–,–,–
COc1cc(/C=N/N(CCO)C2=NS(=O)(=O)c3ccccc32)cc(OC)c1OC,35,–,–,–,–
O=c1c(-c2ccccc2)n[nH]c2ccccc12,–,–,–,–,–
Oc1ccc(C(=S)N2CCCC2)cc1,–,–,–,–,–
COc1ccc(S(=O)(=O)Nc2ccc3c(c2)C(=O)N([C@H](C)CO)C[C@H](C)[C@@H](CN(C)C(=O)NC2CCCCC2)O3)cc1,–,–,·,·,–
CNC(=O)Cn1ncc2c(C)n(Cc3ccc(C)cc3)c(C)c2c1=O,–,–,–,–,–
CC[n+]1ccc(C)c2cc(SC(F)(F)F)ccc21,–,–,–,–,–
SMILES,SKN-1 inh,MLLE-PAM2 inh,PABP FP inh,eIF4H inh,MT1-MMP act inh
C=Cn1cc[n+](CC(=O)c2ccc(OC)cc2)c1,–,–,–,–,–
Cc1nc2ccccc2n1-c1nc(-c2ccco2)cc(C(F)(F)F)n1,–,–,–,–,–
Nc1ncc(Br)cc1S(=O)(=O)NCCC(=O)NCCc1ccc(Cl)cc1,–,–,·,·,–
Oc1cccc(C(=S)N2CCCCC2)c1,–,38.4,–,–,–
Cc1c2cnn(CC(=O)Nc3c(F)c(F)cc(F)c3F)c(=O)c2c(C)n1Cc1ccccc1F,–,–,+,94.9,–
CC(C)OCCCn1c(=S)[nH]c2cc3c(cc2c1=O)OCO3,39,–,–,–,–
CCCCS/C(=C(/C#N)C(N)=O)c1cc2c([nH]1)CCCC2,37,–,–,–,–
O=c1c2ccccc2oc2ccc(-c3ccc4cc[nH]c4c3)cc12,70,–,·,·,–
CCOC(=O)c1sc2nc3c(SCC(=O)O)cc(C(=O)c4cc(F)ccc4O)cn3c(=O)c2c1C,–,–,–,–,–
Cc1ccnc(N2C(=O)c3cccc4c([N+](=O)[O-])ccc(c34)C2=O)c1,–,63,+,77,–
COc1ccc(CCN2CC(C(=O)NCCN3CCCC3=O)CCC2=O)cc1 (stereo unspecified),–,–,–,–,–
